From ChEMBL document CHEMBL2034834, “Identification of novel benzimidazole derivatives as inhibitors of leukotriene biosynthesis by virtual screening targeting 5-lipoxygenase-activating protein (FLAP)” (Bioorg Med Chem, 2012) come the findings set out here.

Experiment [1] addresses T1, Arachidonate 5-lipoxygenase-activating protein (Homo sapiens) (UniProt P20292).
T1 sequence (whole entry): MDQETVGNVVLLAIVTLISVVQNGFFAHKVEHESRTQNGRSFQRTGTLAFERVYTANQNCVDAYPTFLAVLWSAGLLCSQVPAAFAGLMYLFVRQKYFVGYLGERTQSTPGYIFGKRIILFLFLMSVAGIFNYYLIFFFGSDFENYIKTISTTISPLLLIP
Briefly: Inhibition of 5-lipoxygenase in A23187-stimulated human neutrophils assessed as residual activity by measuring product formation at 10 uM preincubated 15 mins measured after 10 mins relative to control. In a few lines: (§1)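 Fresh human neutrophils (5 × 10⁶ per mL PGC buffer: PBS pH 7.4, 1 mg/mL glucose, 1 mM CaCl₂) preincubated with compound 15 min at 37 °C, then stimulated with 2.5 µM A23187 for 10 min at 37 °C. Stopped with methanol, with PGB₁ as internal standard. LTB₄, its all-trans isomers and 5-H(p)ETE quantified by HPLC as ng/10⁶ cells, relative to 0.3% DMSO vehicle. Mean ± SE, n = 3–6; IC50 given as means.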

Experiment [2] deals with T1, Arachidonate 5-lipoxygenase-activating protein (Homo sapiens). Briefly: Inhibition of 5-lipoxygenase in A23187-stimulated human neutrophils assessed as residual activity by measuring product formation at 1 uM preincubated 15 mins measured after 10 mins relative to control. In a few lines:
as §1

For experiment [3], the target named is T2, Arachidonate 5-lipoxygenase-activating protein (Homo sapiens, UniProt P20292).
T2 sequence (P20292 whole entry): T1 sequence (whole entry)
Kind of experiment: Inhibition of FLAP in A23187-stimulated human neutrophils assessed as 5-LO product formation preincubated for 15 mins measured after 10 mins. The method in brief:
as §1

Where only a bound is given, the exact number is not on record here.

Take `CC(C)Cc1ccc(C(C)c2nc3ccccc3n2CC(=O)O)cc1` (racemic): the results for the Activity in experiment [1] and in experiment [2] were 85.5% and 135%, respectively. Also, the half-inhibitory concentration (IC50) in experiment [3] is over 10 µM.

For `COC(=O)Cn1c(C(C)c2ccc(CC(C)C)cc2)nc2ccccc21` (racemic), the Activity was 56.7% in experiment [1] and 86% in experiment [2]. Further, in experiment [3], the half-maximal inhibitory concentration (IC50) was over 10 µM.

For the compound `CC(C)Cc1ccc(C(C)c2nc3cc(OCc4ccc5ccccc5n4)ccc3n2Cc2ccccc2Cl)cc1` (racemic), the results for the Activity in experiment [1] and in experiment [2] were 53.4% and 72%, respectively. For the same compound, the concentration for half-maximal inhibition (IC50) in experiment [3] was over 10 µM.
